According to ChEMBL document CHEMBL2086369, “Design, synthesis, and pharmacological characterization of indol-3-ylacetamides, indol-3-yloxoacetamides, and indol-3-ylcarboxamides: potent and selective CB2 cannabinoid receptor inverse agonists” (J Med Chem, 2012):
Calls of active or inactive are those of the source. The calls are words filed in the database; no cut-off is given here.

How the values were obtained:
Cannabinoid receptor 2 [1] = target: T1, Cannabinoid receptor 2 (Homo sapiens, UniProt P34972); test: Displacement of [3H]CP-55,940 from human recombinant CB2 receptor transfected in HEK cells; assay type: cell-based, HEK293
Homo sapiens = organism: Homo sapiens; test: Selectivity index, ratio of Ki for human recombinant CB1 receptor to Ki for human recombinant CB2 receptor
Cannabinoid receptor 1 = Cannabinoid receptor 1 (Homo sapiens, UniProt P21554); test: biochemical; assay type: cell-based, HEK293
Mus musculus [2] = test: Antinociceptive activity in mouse assessed as reduction of formalin-induced nocifensive response at 1 mg/kg, ip administered 15 mins before formalin challenge measured for 0 to 7 mins in presence of CB2 agonist COR167; assay type: functional, organism-based; set-up: dose 1 mg/kg
In short: (§1)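 Mice (n = 8−10 per group) got compound ip (1 or 3 mg/kg) or vehicle 15 min before formalin (1.25% in saline, 30 μL) into the dorsal hindpaw. Where used, COR167 (1 mg/kg, ip) was given 5 min before compound. Time spent licking plus elevating the paw was scored every 5 min over phase 1 (0−7 min) and phase 2 (15−60 min). Mean ± SEM; ANOVA with Dunnett's test.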

Mus musculus [3] = test: Antinociceptive activity in mouse assessed as reduction of formalin-induced nocifensive response at 1 to 3 mg/kg, ip administered 15 mins before formalin challenge measured for 0 to 7 mins; assay type: functional, organism-based; in short: as §1
Mus musculus [4] = test: Analgesic activity in ip dosed mouse assessed as reduction of formalin-induced inflammatory pain administered 15 mins before formalin challenge measured for 15 to 60 mins; assay type: functional, organism-based; in short: as §1
Cannabinoid receptor 2 [5] = target: T1, Cannabinoid receptor 2; test: Inverse agonist activity at human CB2 receptor expressed in CHO cells assessed as increase of forskolin-induced cAMP level at 1 uM by scintillation counting; assay type: functional, cell-based
In short: (§2)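 CHO cells expressing human CB2, trypsinized, 1 × 10⁶ cells per assay in HEPES-buffered saline with glucose, pH 7.4, 37 °C. Preincubated 10 min with 0.5 mM Ro 20-1724. Compound tested with 1 μM forskolin. Stopped with cold 6% TCA, ether-extracted, cAMP measured by [³H]cAMP competition binding to adrenal binding protein with scintillation counting. Given as % cAMP increase; means of ≥4 experiments in duplicate.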

Mus musculus [6] = test: Analgesic activity in mouse assessed as reduction of formalin-induced inflammatory pain at 1 mg/kg, ip administered 15 mins before formalin challenge measured for 15 to 60 mins in presence of CB2 agonist COR167; assay type: functional, organism-based; set-up: dose 1 mg/kg; in short: as §1
Cannabinoid receptor 2 [7] = target: T1, Cannabinoid receptor 2; test: Inverse agonist activity at human CB2 receptor expressed in CHO cells assessed as increase of forskolin-induced cAMP level at 10 uM by scintillation counting; assay type: functional, cell-based; in short: as §2
Cannabinoid receptor 2 [8] = target: T1, Cannabinoid receptor 2; details: CHO, 10 uM
Cannabinoid receptor 2 [9] = target: T1, Cannabinoid receptor 2; details: CHO, 1 uM

Sequence of Cannabinoid receptor 1 (P21554 whole entry): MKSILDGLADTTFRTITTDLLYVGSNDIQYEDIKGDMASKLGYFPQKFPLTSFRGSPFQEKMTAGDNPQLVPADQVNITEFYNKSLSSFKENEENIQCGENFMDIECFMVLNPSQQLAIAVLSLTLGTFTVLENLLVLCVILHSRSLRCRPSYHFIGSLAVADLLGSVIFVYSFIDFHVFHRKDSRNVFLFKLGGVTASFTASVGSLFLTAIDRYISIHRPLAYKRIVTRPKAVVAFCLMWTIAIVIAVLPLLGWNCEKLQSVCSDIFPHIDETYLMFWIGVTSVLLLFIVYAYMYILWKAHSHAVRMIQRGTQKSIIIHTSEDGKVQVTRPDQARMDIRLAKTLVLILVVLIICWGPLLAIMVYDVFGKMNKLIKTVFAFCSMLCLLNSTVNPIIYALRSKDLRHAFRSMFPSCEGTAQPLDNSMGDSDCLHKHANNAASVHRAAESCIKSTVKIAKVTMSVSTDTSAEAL
T1 sequence (P34972 whole entry): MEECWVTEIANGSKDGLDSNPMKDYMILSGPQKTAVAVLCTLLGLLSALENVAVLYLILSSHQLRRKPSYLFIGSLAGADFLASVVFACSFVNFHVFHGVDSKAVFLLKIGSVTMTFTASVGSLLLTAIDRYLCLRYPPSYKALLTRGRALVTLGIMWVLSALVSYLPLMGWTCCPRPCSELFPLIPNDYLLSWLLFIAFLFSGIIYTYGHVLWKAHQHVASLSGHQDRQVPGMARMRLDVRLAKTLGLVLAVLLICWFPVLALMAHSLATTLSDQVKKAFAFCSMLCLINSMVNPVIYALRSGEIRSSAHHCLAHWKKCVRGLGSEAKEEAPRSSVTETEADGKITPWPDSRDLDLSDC

SMILES | Ki (Cannabinoid receptor 2 [1]) [nM] | Ratio Ki (Homo sapiens) | Ki (Cannabinoid receptor 1) [nM] | other results
CCn1cc(CC(=O)NC23CC4CC(CC(C4)C2)C3)c2cc(-c3ccccc3)ccc21 | 67 | 10.4 | 698 | –
CCCCCn1cc(CC(=O)NC23CC4CC(CC(C4)C2)C3)c2cc(Br)ccc21 | 170 | 32.4 | 5510 | –
CCCCCn1cc(CC(=O)NC23CC4CC(CC(C4)C2)C3)c2cc(-c3ccco3)ccc21 | 110 | 15.1 | 1660 | –
O=C(Cc1cn(Cc2ccccc2)c2ccc(-c3ccccc3)cc12)NC12CC3CC(CC(C3)C1)C2 | 189 | > 52 | > 10000 | –
CCCCn1cc(CC(=O)NC23CC4CC(CC(C4)C2)C3)c2cc(-c3ccccc3)ccc21 | 20.5 | > 487 | > 10000 | –
CCCCCn1cc(C(=O)C(=O)NC23CC4CC(CC(C4)C2)C3)c2cc(-c3ccco3)ccc21 | 0.37 | 932 | 345 | Activity (Mus musculus [2]): Active; Activity (Mus musculus [3]): inactive; Activity (Mus musculus [4]): Dose-dependent effect; Activity (Cannabinoid receptor 2 [5]): 138%; Activity (Mus musculus [6]): Active; Activity (Cannabinoid receptor 2 [7]): 163%
CCCn1cc(CC(=O)NC23CC4CC(CC(C4)C2)C3)c2cc(-c3ccccc3)ccc21 | 11.8 | 128 | 1510 | –
CCCCCn1cc(C(=O)C(=O)NC23CC4CC(CC(C4)C2)C3)c2cc(-c3ccccc3)ccc21 | 12.7 | > 787 | > 10000 | Activity (Cannabinoid receptor 2 [5]): 55%; Activity (Cannabinoid receptor 2 [7]): 70%
C=CCn1cc(CC(=O)NC23CC4CC(CC(C4)C2)C3)c2cc(-c3ccco3)ccc21 | 50 | 11.2 | 560 | –
CCCCCn1cc(C(=O)C(=O)NC2CCCCC2)c2cc(-c3ccccc3)ccc21 | 11.2 | > 892 | > 10000 | –
C=CCn1cc(C(=O)C(=O)NC23CC4CC(CC(C4)C2)C3)c2cc(-c3ccccc3)ccc21 | 25.4 | 154 | 3920 | –
C=CCn1cc(CC(=O)NC23CC4CC(CC(C4)C2)C3)c2cc(-c3ccccc3)ccc21 | 50 | 10.6 | 530 | Activity (Cannabinoid receptor 2 [5]): 67%; Activity (Cannabinoid receptor 2 [7]): 88%
C=CCn1cc(C(=O)C(=O)NC23CC4CC(CC(C4)C2)C3)c2cc(-c3ccco3)ccc21 | 10.3 | 351 | 3620 | Activity (Cannabinoid receptor 2 [5]): 62%; Activity (Cannabinoid receptor 2 [7]): 75%
CCCCCn1cc(C(=O)NC23CC4CC(CC(C4)C2)C3)c2cc(-c3ccccc3)ccc21 | 11.6 | 90.7 | 1050 | –
CCCCCn1cc(C(=O)NC23CC4CC(CC(C4)C2)C3)c(=O)c2cc(-c3ccco3)ccc21 | – | – | > 10000 | –
C=CCCn1cc(CC(=O)NC23CC4CC(CC(C4)C2)C3)c2cc(-c3ccccc3)ccc21 | 17.8 | 103 | 1830 | –
C=CCn1cc(C(=O)NC23CC4CC(CC(C4)C2)C3)c2cc(-c3ccco3)ccc21 | 5.73 | 488 | 2790 | –
C=CCn1cc(C(=O)NC23CC4CC(CC(C4)C2)C3)c2cc(-c3ccc(O)cc3)ccc21 | 22.2 | > 450 | > 10000 | Activity (Cannabinoid receptor 2 [5]): 51%; Activity (Cannabinoid receptor 2 [7]): 68%
CCCC(C)(C)c1ccc2c(c1)OC(C)(C)[C@@H]1CC=C(C)C[C@@H]21 | – | – | – | inhibition (Cannabinoid receptor 2 [8]): 94%; inhibition (Cannabinoid receptor 2 [9]): 87%
C=CCn1cc(CC(=O)NC2CCCCC2)c2cc(OCc3cccc(OC)c3)ccc21 | 400 | > 25 | > 10000 | –
C=CCn1cc(CC(=O)NC2CCCCCC2)c2cc(-c3ccco3)ccc21 | 377 | > 26 | > 10000 | –
Cn1cc(CC(=O)NC23CC4CC(CC(C4)C2)C3)c2cc(-c3ccccc3)ccc21 | 98 | 5 | 488 | –
C=CCn1cc(C(=O)NC23CC4CC(CC(C4)C2)C3)c2cc(-c3ccccc3)ccc21 | 1.82 | 26.5 | 48.2 | –
CCCCCn1cc(CC(=O)NC23CC4CC(CC(C4)C2)C3)c2cc(-c3ccccc3)ccc21 | 70 | 34 | 2380 | –
O=C(Cc1c[nH]c2ccc(-c3ccccc3)cc12)NC12CC3CC(CC(C3)C1)C2 | 70.8 | > 141 | > 10000 | –
CCCCCn1cc(C(=O)NC23CC4CC(CC(C4)C2)C3)c2cc(-c3ccco3)ccc21 | 2.48 | 138 | 342 | Activity (Mus musculus [2]): inactive; Activity (Mus musculus [3]): inactive; Activity (Mus musculus [4]): Dose-dependent effect; Activity (Cannabinoid receptor 2 [5]): 93%; Activity (Mus musculus [6]): inactive; Activity (Cannabinoid receptor 2 [7]): 110%
C=CCn1cc(CC(=O)NC23CC4CC(CC(C4)C2)C3)c2cc(Br)ccc21 | 1090 | > 9 | > 10000 | –
CCCCCn1cc(C(=O)NC23CC4CC(CC(C4)C2)C3)c2ccc(-c3ccccc3)cc21 | 3.52 | 0.6 | 2.03 | –
CCCCCn1cc(C(=O)NC23CC4CC(CC(C4)C2)C3)c2cc(-c3cccs3)ccc21 | 6.37 | 568 | 3620 | Activity (Cannabinoid receptor 2 [5]): 106%; Activity (Cannabinoid receptor 2 [7]): 135%
